A word on the IC50: it is the concentration that inhibits the measured activity by half. As a reminder, the inhibition is the relative decrease from the control value, in per cent.

Bounds are passed on as bounds.

Data set [1] concerns the target T1, Mitogen-activated protein kinase 14 (Homo sapiens, UniProt Q16539). The data set is described as follows: Competitive inhibition of p38alpha MAP kinase (unknown origin) in presence of 100 uM ATP.
Data set [2] addresses T1, Mitogen-activated protein kinase 14. The data set is described as follows: Inhibition of p38alpha MAP kinase in human whole blood assessed as inhibition of LPS-induced TNFalpha release at 100 uM by ELISA.
Data set [3] shares this target. The data set is described as follows: Inhibition of p38alpha MAP kinase in human whole blood assessed as inhibition of LPS-induced TNFalpha release by ELISA. In general terms: An ELISA detects its analyte on a solid surface through an enzyme-linked reagent.
Data set [4] is described as follows: Metabolic stability in human/rat liver microsomes at 1 mg/ml after 180 mins by LC/MS analysis. In kind it is ADME, Microsome. The note with it: read-out: Stability. The method, boiled down:
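Rat and human liver microsomes were incubated with microsomal protein standardized to 1 mg/mL. Aliquots were withdrawn immediately after reaction start and at 10, 20, 40, 60, 120 and 180 min, then analysed by LC-MS.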
In general terms: Liver microsomes are vesicles of endoplasmic reticulum, rich in cytochrome P450 enzymes.

Data set [5] deals with T1, Mitogen-activated protein kinase 14. The data set is described as follows: Competitive inhibition of p38alpha MAP kinase (unknown origin) at 10 uM in presence of 100 uM ATP.

T1 sequence (Q16539 whole entry): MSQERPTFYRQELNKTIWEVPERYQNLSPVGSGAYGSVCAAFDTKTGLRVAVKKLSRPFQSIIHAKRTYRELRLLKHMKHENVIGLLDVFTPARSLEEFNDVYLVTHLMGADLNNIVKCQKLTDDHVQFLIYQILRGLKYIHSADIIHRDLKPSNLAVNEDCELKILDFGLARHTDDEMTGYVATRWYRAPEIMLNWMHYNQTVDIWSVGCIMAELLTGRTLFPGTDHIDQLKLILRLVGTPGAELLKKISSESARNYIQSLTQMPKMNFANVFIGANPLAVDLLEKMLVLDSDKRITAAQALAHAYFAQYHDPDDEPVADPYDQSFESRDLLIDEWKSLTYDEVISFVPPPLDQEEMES

Take `O=C1c2ccc(Nc3ccc(F)cc3F)cc2OCc2c(OCCN3CCOCC3)cccc21`: the IC50 in data set [1] came to 34 nM. In addition, in data set [2], the inhibition is 32.2%.
With `O=C1c2ccc(OCC[C@@H](O)CO)cc2COc2cc(Nc3ccc(F)cc3F)ccc21`, the IC50 was found to be 21 nM in data set [1] and 37900 nM in data set [3].
Take `O=C1c2ccc(OCCC3CCOCC3)cc2COc2cc(Nc3ccc(F)cc3F)ccc21`: in data set [1], the IC50 stood at 557 nM.
Take `O=C1c2ccc(OCCN3CCOCC3)cc2COc2cc(Nc3ccc(F)cc3F)ccc21`: the figures for the IC50 in data set [1] and in data set [3] were 33 nM and 71800 nM, respectively.
For the molecule `COc1ccc2c(c1)C(=O)c1ccc(Nc3ccc(F)cc3F)cc1CC2`, in data set [4], the remaining at 3 h amounted to 85%. Also, the IC50 in data set [1] was 44 nM; in data set [3], 1650 nM.
Take `Nc1ccccc1Nc1ccc2c(c1)OCc1cc(OCCN3CCOCC3)ccc1C2=O`: the IC50 was 147 nM in data set [1] and 58700 nM in data set [3].
On to `O=C1c2cc(OCCC3CCCCC3)ccc2COc2cc(Nc3ccc(F)cc3F)ccc21`, for which the IC50 in data set [3] is 18600 nM. In data set [5], the inhibition was determined as 41.3%.
As for `CC1(C)OC[C@@H](COc2ccc3c(c2)COc2cc(Nc4ccc(F)cc4F)ccc2C3=O)O1`, the IC50 in data set [1] was determined as 665 nM; in data set [3], 91200 nM.
Consider `COc1cccc2c1COc1cc(Nc3ccc(F)cc3N)ccc1C2=O`, for which, in data set [1], the IC50 came out at 87 nM.
On to `COc1ccc2c(c1)COc1cc(Nc3ccc(F)cc3F)ccc1C2=O`, for which, in data set [1], the IC50 came out at 218 nM.
For `COc1cccc2c1COc1cc(Nc3ccccc3N)ccc1C2=O`, in data set [1], the IC50 came to 94 nM.
Consider `COc1cccc2c1C(=O)c1ccc(Nc3ccc(F)cc3F)cc1OC2`, for which, in data set [1], the IC50 came to 280 nM.
On to `O=C1c2ccc(Nc3ccc(F)cc3F)cc2CCc2ccc(OCCO)cc21`, for which the remaining at 3 h in data set [4] came out at 86%. Moreover, the IC50 in data set [1] amounted to 19 nM; in data set [3] it was 583 nM.
Take `Nc1cc(F)ccc1Nc1ccc2c(c1)OCc1c(OCCN3CCOCC3)cccc1C2=O`: the half-maximal inhibitory concentration (IC50) in data set [1] came to 72 nM. In addition, the inhibition in data set [2] worked out at 38.8%.
For the molecule `Nc1ccc2c(c1)C(=O)c1ccc(Nc3ccccc3F)cc1OC2`, the values for the IC50 in data set [1] and in data set [3] were 111 nM and 4540 nM, respectively.
Turning to `Cc1cc(F)c(NC(=O)c2ccsc2)cc1Nc1ccc2c(c1)OCc1ccc(OC[C@H]3COC(C)(C)O3)cc1C2=O`, the IC50 in data set [1] was 1.8 nM; in data set [3], 287 nM.
On to `COc1ccc2c(c1)C(=O)c1ccc(Nc3ccc(F)cc3F)cc1OC2`, for which the values for the IC50 in data set [1] and in data set [3] were 115 nM and 4710 nM, respectively.
Take `O=C1c2ccc(Nc3ccc(F)cc3F)cc2CCc2ccc(O)cc21`: the remaining at 3 h in data set [4] was determined as 70%. Also, the IC50 was found to be 49 nM in data set [1] and 1250 nM in data set [3].
As to `Cc1cc(F)ccc1Nc1ccc2c(c1)OCc1cc(OCCN3CCOCC3)ccc1C2=O`, the IC50 in data set [1] worked out at 160 nM.
With `CCN(CC)CCOc1ccc2c(c1)C(=O)c1ccc(Nc3ccc(F)cc3F)cc1OC2`, the figures for the IC50 in data set [1] and in data set [3] were 101 nM and 1060 nM, respectively.
For the molecule `O=C1c2cc(OCCN3CCOCC3)ccc2COc2cc(Nc3ccc(F)cc3F)ccc21`, the IC50 was determined as 21 nM in data set [1] and 429 nM in data set [3].
For `O=C1c2ccc(OC[C@@H](O)CO)cc2COc2cc(Nc3ccc(F)cc3F)ccc21`, in that order: 27 nM and 28200 nM.
Take `Nc1ccccc1Nc1ccc2c(c1)OCc1ccc(OCCN3CCOCC3)cc1C2=O`: the IC50 worked out at 107 nM in data set [1] and 490 nM in data set [3].
For `O=C1c2ccc(Nc3ccc(F)cc3F)cc2OCc2cccc(OC[C@H](O)CO)c21`, in data set [1], the IC50 is greater than 10000 nM.
`O=C1c2cc(NCCN3CCOCC3)ccc2COc2cc(Nc3ccc(F)cc3F)ccc21`: the half-maximal inhibitory concentration (IC50) turned out to be 28 nM in data set [1] and 1100 nM in data set [3].
Take `O=C(Nc1cc(Nc2ccc3c(c2)OCc2cc(OCCN4CCOCC4)ccc2C3=O)ccc1F)c1ccccc1`: the IC50 in data set [1] is 17 nM. Moreover, the inhibition in data set [2] stood at 36%.
Regarding `O=C1c2ccc(Nc3ccc(F)cc3F)cc2CCc2ccc(OCCCO)cc21`, the remaining at 3 h in data set [4] came to 90%. The IC50 in data set [1] stood at 13 nM.
As to `CC1(C)OC[C@@H](CCOc2ccc3c(c2)COc2cc(Nc4ccc(F)cc4F)ccc2C3=O)O1`, in data set [1], the half-inhibitory concentration (IC50) came out at 516 nM.
As to `CN(C)CCOc1ccc2c(c1)COc1cc(Nc3ccc(F)cc3F)ccc1C2=O`, the IC50 in data set [1] came to 53 nM; in data set [3], 38100 nM.
Regarding `O=C1c2ccc(Nc3ccc(F)cc3F)cc2OCc2c(OC[C@@H](O)CO)cccc21`, the results for the IC50 in data set [1] and in data set [3] were 25 nM and 90400 nM, respectively.
Turning to `Nc1ccc2c(c1)C(=O)c1ccc(Oc3ccc(F)cc3F)cc1OC2`, the IC50 in data set [1] was found to be 763 nM.
On to `Nc1cc(F)ccc1Nc1ccc2c(c1)OCc1cc(OCCN3CCOCC3)ccc1C2=O`, for which the IC50 stood at 41 nM in data set [1] and 94800 nM in data set [3].
As to `O=C1c2ccccc2COc2cc(Nc3ccc(F)cc3F)ccc21`, the IC50 in data set [3] was 22000 nM.
Turning to `O=C(Nc1ccc(F)c(Nc2ccc3c(c2)OCc2ccc(OCCN4CCOCC4)cc2C3=O)c1)c1ccccc1`, the IC50 stood at 3 nM in data set [1] and 1560 nM in data set [3].
Consider `Nc1ccc2c(c1)C(=O)c1ccc(Nc3ccc(F)cc3)cc1OC2`, for which the 50% inhibitory concentration (IC50) was determined as 103 nM in data set [1] and 5700 nM in data set [3].
Take `COc1cccc2c1COc1cc(Nc3ccc(F)cc3F)ccc1C2=O`: the IC50 in data set [1] was 63 nM. In addition, the inhibition in data set [2] is 44.7%.
For `CC(=O)OCCOc1ccc2c(c1)C(=O)c1ccc(Nc3ccc(F)cc3F)cc1OC2`, in data set [1], the IC50 is 22 nM.
Regarding `O=C1c2cc(OCCO)ccc2COc2cc(Nc3ccc(F)cc3F)ccc21`, the IC50 in data set [1] was 20 nM; in data set [3], 588 nM.
Consider `Cc1ccccc1Nc1ccc2c(c1)OCc1cc(OCCN3CCOCC3)ccc1C2=O`, for which, in data set [1], the IC50 stood at 85 nM. For the same molecule, in data set [2], the inhibition is 30.3%.
In the case of `CC1(C)OC[C@H](COc2ccc3c(c2)C(=O)c2ccc(Nc4ccc(F)cc4F)cc2OC3)O1`, the IC50 in data set [1] was determined as 48 nM; in data set [3] it was 1300 nM.
For `Nc1cccc(Nc2ccc3c(c2)OCc2ccc(N)cc2C3=O)c1`, in that order: 651 nM and 2430 nM.
For `O=C1c2cc(O)ccc2COc2cc(Nc3ccc(F)cc3F)ccc21`, in that order: 122 nM and 1850 nM.
In the case of `O=C1c2ccc(Nc3ccc(F)cc3F)cc2CCc2ccc(OC[C@@H](O)CO)cc21`, the remaining at 3 h in data set [4] turned out to be 100%.
Regarding `Cc1cc(F)c(NC(=O)c2ccsc2)cc1Nc1ccc2c(c1)OCc1ccc(OCCN3CCOCC3)cc1C2=O`, the IC50 in data set [1] came out at 1.7 nM; in data set [3], 148 nM.
Regarding `O=C1c2ccc(Nc3ccc(F)cc3F)cc2OCc2c(OC[C@H](O)CO)cccc21`, the IC50 in data set [1] is 42 nM. Further, the inhibition in data set [2] is 48.5%.
With `CC1(C)OC[C@@H](COc2ccc3c(c2)C(=O)c2ccc(Nc4ccc(F)cc4F)cc2OC3)O1`, the IC50 is 207 nM in data set [1] and 1440 nM in data set [3].
For `Nc1ccc2c(c1)C(=O)c1ccc(Nc3ccc(F)cc3F)cc1OC2`, in that order: 43 nM and 1940 nM.
With `O=C1c2ccc(Nc3ccc(F)cc3F)cc2OCc2cccc(OC[C@@H](O)CO)c21`, the IC50 in data set [1] was greater than 10000 nM.
For `Nc1ccc2c(c1)C(=O)c1ccc(Nc3ccc(F)cc3N)cc1OC2`, the IC50 in data set [1] was 151 nM; in data set [3] it was 1170 nM.
Consider `O=C(Nc1ccc(F)c(Nc2ccc3c(c2)OCc2c(OCCN4CCOCC4)cccc2C3=O)c1)c1ccccc1`, for which the IC50 in data set [1] came to 10 nM. In addition, the inhibition in data set [2] came out at 39%.
`O=C1c2cc(NCCN3CCOCC3)ccc2COc2cc(Oc3ccc(F)cc3F)ccc21`: in data set [1], the IC50 came out at 819 nM.
For `O=C1c2ccc(Nc3ccc(F)cc3F)cc2OCc2c(OCCC3CCOCC3)cccc21`, the IC50 in data set [1] amounted to 571 nM.
As to `O=c1c2ccccc2ccc2cc(Nc3ccc(F)cc3F)ccc12`, the IC50 in data set [1] was found to be 4200 nM.
For the molecule `O=C1c2cc(OCCC3CCOCC3)ccc2COc2cc(Nc3ccc(F)cc3F)ccc21`, the IC50 in data set [1] was found to be 79 nM; in data set [3], 364 nM.
Consider `CC1(C)OC[C@H](COc2cccc3c2COc2cc(Nc4ccc(F)cc4F)ccc2C3=O)O1`, for which the IC50 in data set [1] amounted to 481 nM. Further, in data set [2], the inhibition came to 42.4%.
For `Nc1cccc(Nc2ccc3c(c2)OCc2ccc(OCCN4CCOCC4)cc2C3=O)c1`, the values for the IC50 in data set [1] and in data set [3] were 146 nM and 684 nM, respectively.
For `Nc1ccc2c(c1)C(=O)c1ccc(Nc3cc(F)c(F)cc3F)cc1OC2`, the half-inhibitory concentration (IC50) in data set [1] was determined as 74 nM; in data set [3], 7810 nM.
Take `CC1(C)OC[C@@H](COc2cccc3c2COc2cc(Nc4ccc(F)cc4F)ccc2C3=O)O1`: the IC50 in data set [1] amounted to 563 nM. Further, in data set [2], the inhibition amounted to 48.6%.
For `O=C1c2cc(OC[C@@H](O)CO)ccc2COc2cc(Nc3ccc(F)cc3F)ccc21`, the IC50 was 61 nM in data set [1] and 591 nM in data set [3].
For `O=C1c2cc(OCCCO)ccc2COc2cc(Nc3ccc(F)cc3F)ccc21`, the IC50 was determined as 8 nM in data set [1] and 631 nM in data set [3].
`O=C(Nc1cccc(Nc2ccc3c(c2)OCc2c(OCCN4CCOCC4)cccc2C3=O)c1)c1ccoc1`: the IC50 in data set [1] came to 25 nM; in data set [3] it was 51400 nM.
Turning to `COc1ccc2c(c1)COc1cc(Nc3ccccc3N)ccc1C2=O`, the results for the IC50 in data set [1] and in data set [3] were 132 nM and 71800 nM, respectively.
As for `Nc1ccc2c(c1)C(=O)c1ccc(Nc3ccccc3N)cc1OC2`, the IC50 was 205 nM in data set [1] and 683 nM in data set [3].

The values above are taken from ChEMBL document CHEMBL3085714 (J Med Chem, 2013).
